Experiments:
[1] = Inhibition of BzATP-induced current in rat primary microglia cells measured after repeated BzATP treatment at -60 mV at 10 nM by whole cell patch clamp assay relative to control; assay type: functional
In short: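 Rat primary microglia were whole-cell patch-clamped at −60 mV (external pH 7.4 with 1.8 mM CaCl2; CsCl/EGTA internal pH 7.2). Currents came from 10 s applications of 300 μM BzATP, applied repeatedly. Compound was applied by gravity via capillary for 60 s, and inhibition was taken relative to the control response.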

[2] = Metabolic stability in rat hepatocytes assessed as intrinsic clearance at 1 uM measured after 2 hrs; assay type: ADME, cell-based, Hepatocyte; details: read-out: CLH (converted)
[3] = target: Cytochrome P450 2C9 (Homo sapiens, UniProt P11712); test: Time dependent inhibition of CYP2C9 (unknown origin) upto 25 uM; assay type: ADME
Chain of Cytochrome P450 2C9 (P11712 whole entry): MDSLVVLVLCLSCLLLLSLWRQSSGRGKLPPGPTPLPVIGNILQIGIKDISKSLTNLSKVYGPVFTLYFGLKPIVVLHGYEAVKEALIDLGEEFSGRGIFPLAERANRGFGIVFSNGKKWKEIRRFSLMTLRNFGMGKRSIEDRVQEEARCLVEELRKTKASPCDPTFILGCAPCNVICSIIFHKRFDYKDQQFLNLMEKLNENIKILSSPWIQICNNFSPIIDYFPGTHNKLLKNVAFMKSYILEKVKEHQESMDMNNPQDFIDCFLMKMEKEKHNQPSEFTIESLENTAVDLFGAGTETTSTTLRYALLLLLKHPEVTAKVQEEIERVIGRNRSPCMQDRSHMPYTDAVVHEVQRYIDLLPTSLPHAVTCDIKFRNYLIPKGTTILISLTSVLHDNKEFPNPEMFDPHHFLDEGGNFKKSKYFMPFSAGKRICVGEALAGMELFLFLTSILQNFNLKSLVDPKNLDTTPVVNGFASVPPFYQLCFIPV

[4] = target: Cytochrome P450 2C19 (Homo sapiens, UniProt P33261); test: Inhibition of CYP2C19 (unknown origin) upto 25 uM; assay type: ADME
Chain of Cytochrome P450 2C19 (P33261 whole entry): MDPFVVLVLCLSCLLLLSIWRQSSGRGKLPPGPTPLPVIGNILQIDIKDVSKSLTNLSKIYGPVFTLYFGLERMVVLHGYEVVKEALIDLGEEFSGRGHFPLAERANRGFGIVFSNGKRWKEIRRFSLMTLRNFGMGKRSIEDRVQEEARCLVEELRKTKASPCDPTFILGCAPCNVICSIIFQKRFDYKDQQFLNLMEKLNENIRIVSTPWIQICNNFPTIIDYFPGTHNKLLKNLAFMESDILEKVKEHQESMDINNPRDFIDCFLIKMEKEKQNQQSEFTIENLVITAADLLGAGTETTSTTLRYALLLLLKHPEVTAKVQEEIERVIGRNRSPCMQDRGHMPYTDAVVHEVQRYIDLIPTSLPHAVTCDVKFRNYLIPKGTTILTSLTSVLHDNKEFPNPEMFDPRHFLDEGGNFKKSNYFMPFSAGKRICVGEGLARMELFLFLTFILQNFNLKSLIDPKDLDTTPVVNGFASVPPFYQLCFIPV

[5] = target: T1, Cytochrome P450 2D6 (Homo sapiens, UniProt P10635); test: Inhibition of CYP2D6 (unknown origin) upto 25 uM; assay type: ADME
T1 sequence (P10635 whole entry): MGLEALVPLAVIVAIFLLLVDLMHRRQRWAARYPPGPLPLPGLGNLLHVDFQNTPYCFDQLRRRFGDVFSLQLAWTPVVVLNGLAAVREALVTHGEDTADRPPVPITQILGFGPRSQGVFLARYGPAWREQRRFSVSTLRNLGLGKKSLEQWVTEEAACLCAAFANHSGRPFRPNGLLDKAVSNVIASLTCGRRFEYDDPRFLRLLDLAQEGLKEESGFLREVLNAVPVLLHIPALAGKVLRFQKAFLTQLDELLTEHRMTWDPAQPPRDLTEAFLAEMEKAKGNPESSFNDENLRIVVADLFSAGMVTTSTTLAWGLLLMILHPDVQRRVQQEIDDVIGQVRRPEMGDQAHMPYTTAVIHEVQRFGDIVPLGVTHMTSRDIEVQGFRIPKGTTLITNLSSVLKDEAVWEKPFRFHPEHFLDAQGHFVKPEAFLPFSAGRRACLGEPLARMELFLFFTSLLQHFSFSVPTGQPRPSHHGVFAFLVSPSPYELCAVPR

[6] = target: T1, Cytochrome P450 2D6; test: Time dependent inhibition of CYP2D6 (unknown origin) upto 25 uM; assay type: ADME
[7] = Free plasma concentration in rat at 30 mg/kg, po after 2 hrs by ex vivo equilibrium dialysis; assay type: ADME, organism-based
In short: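 Male Sprague–Dawley rats were dosed orally at 1–100 mg/kg, and total plasma concentration was measured at 1 and 2 h. This was multiplied by fraction unbound from ex vivo equilibrium dialysis; mean ± SEM, n = 3 animals.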

[8] = Reduction in LPS/BzATP-induced IL-1beta release in icv dosed C57BL/6NCrl mouse frontal cortex assessed as minimal effective dose pretreated 1 hr before BzATP stimulus; assay type: functional; details: read-out: MED
In short: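 Rats and mice with frontal cortex microdialysis probes and a lateral ventricle cannula received icv LPS (rat 3 μg/5 μL; mouse 0.1 μg/3 μL), and 1 h later oral compound in 20% HP-β-cyclodextrin. BzATP icv (rat 50 μg; mouse 5 μg) followed 1 h later.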

[9] = target: Sodium channel protein type 5 subunit alpha (Homo sapiens, UniProt Q14524); test: Inhibition of human Nav1.5 at 10 uM
Chain of Sodium channel protein type 5 subunit alpha (Q14524 whole entry): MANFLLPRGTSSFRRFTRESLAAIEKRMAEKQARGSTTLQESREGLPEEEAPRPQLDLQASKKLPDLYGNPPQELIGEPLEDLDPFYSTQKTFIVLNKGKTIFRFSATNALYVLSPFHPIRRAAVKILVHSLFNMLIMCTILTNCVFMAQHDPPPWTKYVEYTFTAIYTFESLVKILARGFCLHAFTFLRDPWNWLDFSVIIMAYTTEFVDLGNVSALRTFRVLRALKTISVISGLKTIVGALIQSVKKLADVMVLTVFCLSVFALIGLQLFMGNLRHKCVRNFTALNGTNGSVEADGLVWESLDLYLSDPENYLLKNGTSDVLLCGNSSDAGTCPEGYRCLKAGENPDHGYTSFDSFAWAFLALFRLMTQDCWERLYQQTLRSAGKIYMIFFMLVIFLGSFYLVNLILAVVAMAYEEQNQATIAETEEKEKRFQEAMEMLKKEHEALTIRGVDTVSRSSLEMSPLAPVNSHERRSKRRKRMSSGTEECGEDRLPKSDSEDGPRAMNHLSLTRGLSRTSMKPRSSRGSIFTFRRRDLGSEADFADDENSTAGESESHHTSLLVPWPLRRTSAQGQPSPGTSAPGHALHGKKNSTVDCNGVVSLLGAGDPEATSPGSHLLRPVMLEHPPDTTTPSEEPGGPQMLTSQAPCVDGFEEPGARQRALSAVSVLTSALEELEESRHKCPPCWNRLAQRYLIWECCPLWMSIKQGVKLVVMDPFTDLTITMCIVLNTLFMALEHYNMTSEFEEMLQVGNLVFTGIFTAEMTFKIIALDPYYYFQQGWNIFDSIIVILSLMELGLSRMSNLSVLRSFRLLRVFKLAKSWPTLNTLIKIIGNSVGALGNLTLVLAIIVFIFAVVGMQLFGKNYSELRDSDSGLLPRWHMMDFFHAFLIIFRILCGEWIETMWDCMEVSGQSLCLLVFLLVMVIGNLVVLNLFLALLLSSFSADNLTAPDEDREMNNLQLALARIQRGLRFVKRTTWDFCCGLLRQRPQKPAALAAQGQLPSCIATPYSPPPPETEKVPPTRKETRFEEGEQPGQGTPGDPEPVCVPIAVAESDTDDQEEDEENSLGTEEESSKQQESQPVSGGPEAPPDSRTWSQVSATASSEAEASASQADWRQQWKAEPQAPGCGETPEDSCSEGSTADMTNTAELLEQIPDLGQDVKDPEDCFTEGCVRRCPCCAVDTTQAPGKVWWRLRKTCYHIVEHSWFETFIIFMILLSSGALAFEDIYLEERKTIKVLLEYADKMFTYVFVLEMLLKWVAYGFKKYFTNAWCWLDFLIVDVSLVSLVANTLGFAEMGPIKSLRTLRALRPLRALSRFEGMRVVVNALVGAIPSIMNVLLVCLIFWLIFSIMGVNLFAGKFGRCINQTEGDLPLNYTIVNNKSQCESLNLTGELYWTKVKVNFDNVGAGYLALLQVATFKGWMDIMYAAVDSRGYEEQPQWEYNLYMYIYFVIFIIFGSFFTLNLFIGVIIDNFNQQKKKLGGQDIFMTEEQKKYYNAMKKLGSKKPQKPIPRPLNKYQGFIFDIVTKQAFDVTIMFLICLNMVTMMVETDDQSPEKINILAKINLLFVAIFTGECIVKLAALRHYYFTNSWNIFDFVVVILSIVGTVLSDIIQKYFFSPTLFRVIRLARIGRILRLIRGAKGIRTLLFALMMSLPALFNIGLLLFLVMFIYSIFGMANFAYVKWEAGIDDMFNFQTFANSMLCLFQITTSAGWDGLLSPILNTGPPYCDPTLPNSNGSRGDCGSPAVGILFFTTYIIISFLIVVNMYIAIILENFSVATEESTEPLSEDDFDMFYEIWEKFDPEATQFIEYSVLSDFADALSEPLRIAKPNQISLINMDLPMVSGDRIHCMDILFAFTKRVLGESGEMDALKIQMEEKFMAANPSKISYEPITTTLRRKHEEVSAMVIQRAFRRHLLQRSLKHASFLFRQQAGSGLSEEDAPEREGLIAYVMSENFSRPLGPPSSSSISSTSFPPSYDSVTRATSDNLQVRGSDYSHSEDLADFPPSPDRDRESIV
In short: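 Human Nav1.5, Cav1.2 and KCNQ1/minK channels were tested at 10 μM.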

[10] = Tmax in male rat at 3 mg/kg, po after 7 days; assay type: ADME, organism-based; details: in vivo, time 7 day
[11] = Cmax in female mouse at 100 mg/kg, po after 14 days; details: in vivo
[12] = Tmax in female mouse at 100 mg/kg, po administered as single dose; details: in vivo

Question: With `O=C(NC[C@H](c1ccc(Cl)cc1)N1CCOCC1)c1sc(-c2ncccn2)nc1C(F)(F)F` as the compound, how does the inhibition at 0.01 µM [1] read?
Answer: 31%

Question: What about the CLint scaled at 1 µM [2] of the same compound?
Answer: 80 mL/min/kg

Question: What about the TDI [3] of the same compound?
Answer: Not Active

Question: And the “inhibition (INH)” value [4]?
Answer: Not Active

Question: And the “inhibition (INH)” value [5]?
Answer: Not Active

Question: And the TDI [6]?
Answer: Not Active

Question: What about the “Cp(f)” value [7] of the same compound?
Answer: 0.556 µM

Question: And the minimal effective dose [8]?
Answer: 10 mg/kg

Question: And the “inhibition (INH)” value [9]?
Answer: Not Active

Question: And the Tmax [10]?
Answer: 1 h

Question: And the Cmax [11]?
Answer: 61.6 µM

Question: What about the Tmax [12] of the same compound?
Answer: 1 h
